# Laboratory results taken from ChEMBL document CHEMBL3243966, “Synthesis of substituted 1-hydroxy-2-naphthanilides as potential cestodicidal agents” (J Med Chem, 1978).
# Activity calls are given as the source filed them. The rule behind the calls is not given here.
# Legend:
# Rodentolepis nana [1] = assay: Cestodicidal activity against Hymenolepis nana infected in po dosed rat assessed as […] after 3 days; type: functional; conditions: 72 h, read-out: MED
# Rodentolepis nana [2] = assay: Cestodicidal activity against Hymenolepis nana infected in rat assessed as reduction in 98 to 100% of worm load at 250 mg/kg, po after 3 days; type: functional, organism-based; set-up: dose 250 mg/kg
# Summary of the method: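 Newly weaned male Freiburg-strain rats (25-30 g) infected orally with 200 viable H. nana ova; faecal ova-positive animals treated on day 15 after overnight fast. Single oral dose, starting at 250 mg/kg, then 100, 50, 13, 7.5 mg/kg; three treated, three untreated controls per group. Sacrificed day 3 post-treatment after fasting; small intestine worms collected and scored. Minimum effective dose: lowest giving score ≤10% of control.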
# Canis familiaris [3] = assay: Toxicity in po dosed dog; type: organism-based, Canis lupus familiaris; conditions: in vivo
# Summary of the method: (§1)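 Acute toxicity study in Mastomys natalensis and dogs, with the compound given orally or intraperitoneally.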
# Rattus norvegicus [4] = assay: Toxicity in rat at 5 g/kg, ip; type: organism-based; conditions: in vivo, 5000 mg/kg
# Mastomys natalensis [5] = assay: Toxicity in po dosed natal multimammate mouse; type: organism-based; conditions: in vivo; summary of the method: as §1
# Rattus norvegicus [6] = assay: Toxicity in rat at 5 g/kg, ip assessed as mortality; type: organism-based; conditions: in vivo, 5000 mg/kg
# Rattus norvegicus [7] = assay: Toxicity in rat infected with Hymenolepis nana at 1 g/kg; type: organism-based; conditions: in vivo, 1000 mg/kg
# Summary of the method: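 Young rats infected with H. nana received 1 g/kg, and tolerance was assessed.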
# [8] = Cestodicidal activity against Hymenolepis diminuta infected in rat assessed as reduction in worm load at 10 mg/kg, po relative to control; type: functional; set-up: scale not given: the % may be the effect or the level left
# Summary of the method: (§2)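 Single oral 10 mg/kg dose, with worm-load reduction as the read-out. H. diminuta was tested in rats; Taenia sp. was tested in naturally infected dogs.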
# Canis familiaris [9] = assay: Toxicity in ip dosed dog; type: organism-based, Canis lupus familiaris; conditions: in vivo; summary of the method: as §1
# Rattus norvegicus [10] = assay: Toxicity in rat at 5 g/kg, po; type: organism-based; conditions: in vivo, 5000 mg/kg
# Rattus norvegicus [11] = assay: Toxicity in rat at 5 g/kg, po assessed as mortality; type: organism-based; conditions: in vivo, 5000 mg/kg
# Taenia = assay: Cestodicidal activity against Taenia species infected in dog assessed as reduction in worm load at 10 mg/kg, po relative to control; type: functional; set-up: scale not given: the % may be the effect or the level left; summary of the method: as §2
# Mastomys natalensis [12] = assay: Toxicity in ip dosed natal multimammate mouse; type: organism-based; conditions: in vivo; summary of the method: as §1
SMILES,Activity (Rodentolepis nana [2]),other results
O=C(Nc1ccc([N+](=O)[O-])cc1Cl)c1cc(Cl)ccc1O [NICLOSAMIDE],,minimal effective dose (Rodentolepis nana [1]): 50 mg/kg
O=c1oc2c(cc(Br)c3ccccc32)c(=O)n1-c1ccc(Cl)cc1Cl,inactive,
O=c1c2ccc3ccccc3c2oc(=S)n1-c1ccc(Cl)cc1[N+](=O)[O-],inactive,
O=c1c2ccc3ccccc3c2oc(=S)n1-c1ccc(Cl)c([N+](=O)[O-])c1,inactive,
O=c1c2cc(Br)c3ccccc3c2oc(=S)n1-c1ccccc1[N+](=O)[O-],inactive,
O=C(Nc1ccc(N2CCN(c3ccccc3)CC2)c([N+](=O)[O-])c1)c1ccc2ccccc2c1O,inactive,
O=C(Nc1ccc([N+](=O)[O-])cc1)c1ccc2ccccc2c1O,inactive,
O=c1c2ccc3ccccc3c2oc(=S)n1-c1ccc([N+](=O)[O-])cc1,inactive,
O=C(Nc1ccc(N2CCCC2)c([N+](=O)[O-])c1)c1ccc2ccccc2c1O,inactive,
Nc1ccc(NC(=O)c2cc(Br)c3ccccc3c2O)cc1,inactive,
O=C(Nc1ccc([N+](=O)[O-])cc1Cl)c1ccc2ccccc2c1O,inactive,
Nc1cc(Cl)ccc1NC(=O)c1ccc2ccccc2c1O,inactive,
O=c1oc2c(cc(Br)c3ccccc32)c(=O)n1-c1ccc([N+](=O)[O-])cc1Cl,inactive,
Nc1ccc(NC(=O)c2ccc3ccccc3c2O)cc1,inactive,
Nc1cc(NC(=O)c2ccc3ccccc3c2O)ccc1Cl,inactive,
CC1CCCN(c2ccc(NC(=O)c3ccc4ccccc4c3O)cc2[N+](=O)[O-])C1 (stereo not given),inactive,
O=C(Nc1ccc(Cl)c([N+](=O)[O-])c1)c1ccc2ccccc2c1O,inactive,
O=C(Nc1ccc(N=C=S)cc1)c1ccc2ccccc2c1O,,minimal effective dose (Rodentolepis nana [1]): 100 mg/kg
O=C(Nc1ccc(Cl)cc1[N+](=O)[O-])c1ccc2ccccc2c1O,inactive,
O=C(Nc1ccccc1[N+](=O)[O-])c1ccc2c(Br)cccc2c1O,,minimal effective dose (Rodentolepis nana [1]): 250 mg/kg
O=C(Nc1ccc(N2CCOCC2)c([N+](=O)[O-])c1)c1ccc2ccccc2c1O,inactive,
O=c1oc2c(cc(Br)c3ccccc32)c(=O)n1-c1ccc(Cl)cc1[N+](=O)[O-],inactive,
O=C(Nc1ccc(N=C=S)cc1Cl)c1ccc2ccccc2c1O,,Activity (Canis familiaris [3]): Non-toxic; Activity (Rattus norvegicus [4]): Non-toxic; Activity (Mastomys natalensis [5]): Non-toxic; Activity (Rattus norvegicus [6]): Non-toxic; Activity (Rattus norvegicus [7]): Non-toxic; Activity [8]: 100%; Activity (Canis familiaris [9]): Non-toxic; Activity (Rattus norvegicus [10]): Non-toxic; Activity (Rattus norvegicus [11]): Non-toxic; Activity (Taenia): 100%; Activity (Mastomys natalensis [12]): Non-toxic; minimal effective dose (Rodentolepis nana [1]): 7.5 mg/kg
O=C(Nc1ccc(N2CCCCC2)c([N+](=O)[O-])c1)c1ccc2ccccc2c1O,inactive,
O=c1oc2c(ccc3ccccc32)c(=O)n1-c1ccccc1[N+](=O)[O-],inactive,

SMILES,Activity (Rodentolepis nana [2]),other results
O=C(Nc1ccc([N+](=O)[O-])cc1)c1cc(Br)c2ccccc2c1O,,minimal effective dose (Rodentolepis nana [1]): 100 mg/kg
Nc1ccc(NC(=O)c2cc(Br)c3ccccc3c2O)c(Cl)c1,inactive,
O=C(Nc1ccc(Cl)cc1Cl)c1cc(Br)c2ccccc2c1O,,minimal effective dose (Rodentolepis nana [1]): 50 mg/kg
O=c1c2cc(Br)c3ccccc3c2oc(=S)n1-c1ccc([N+](=O)[O-])cc1Cl,inactive,
O=C(Nc1ccc([N+](=O)[O-])cc1Cl)c1cc(Br)c2ccccc2c1O,,minimal effective dose (Rodentolepis nana [1]): 13 mg/kg
Nc1ccccc1NC(=O)c1cc(Br)c2ccccc2c1O,inactive,
O=C(Nc1ccc(Cl)cc1Cl)c1ccc2ccccc2c1O,inactive,
O=c1c2ccc3ccccc3c2oc(=S)n1-c1ccc(Cl)cc1Cl,inactive,
O=c1c2cc(Br)c3ccccc3c2oc(=S)n1-c1ccc([N+](=O)[O-])cc1,inactive,
Nc1ccc(NC(=O)c2ccc3ccccc3c2O)c(Cl)c1,inactive,
O=C(Nc1ccccc1[N+](=O)[O-])c1ccc2ccccc2c1O,inactive,
O=c1oc2c(ccc3ccccc32)c(=O)n1-c1ccc(Cl)c([N+](=O)[O-])c1,inactive,
O=c1oc2c(ccc3ccccc32)c(=O)n1-c1ccc(Cl)cc1Cl,inactive,
CN1CCN(c2ccc(NC(=O)c3ccc4ccccc4c3O)cc2[N+](=O)[O-])CC1,inactive,
O=C(Nc1ccc(Cl)c(N=C=S)c1)c1cc(Br)c2ccccc2c1O,,minimal effective dose (Rodentolepis nana [1]): 100 mg/kg
O=c1c2cc(Br)c3ccccc3c2oc(=S)n1-c1ccc(Cl)cc1[N+](=O)[O-],inactive,
O=C(Nc1ccc(Cl)cc1[N+](=O)[O-])c1cc(Br)c2ccccc2c1O,,minimal effective dose (Rodentolepis nana [1]): 250 mg/kg
O=c1oc2c(ccc3ccccc32)c(=O)n1-c1ccc([N+](=O)[O-])cc1Cl,inactive,
O=C(Nc1ccc(N=C=S)cc1Cl)c1cc(Br)c2ccccc2c1O,,minimal effective dose (Rodentolepis nana [1]): 250 mg/kg
O=c1oc2c(ccc3ccccc32)c(=O)n1-c1ccc([N+](=O)[O-])cc1,inactive,
CC1CCN(c2ccc(NC(=O)c3ccc4ccccc4c3O)cc2[N+](=O)[O-])CC1,inactive,
O=c1c2ccc3ccccc3c2oc(=S)n1-c1ccc([N+](=O)[O-])cc1Cl,inactive,
O=c1c2ccc3ccccc3c2oc(=S)n1-c1ccccc1[N+](=O)[O-],inactive,
Nc1ccccc1NC(=O)c1ccc2ccccc2c1O,inactive,
